# Hits are enriched below; roughly 2.3% of the tested compounds scored in any of these assays.
# Autophagy HCS = autophagy modulation, high-content screen | hit rate 0.98% among 190,000 | MEF GFP-LC3 puncta imaging; test concentration mostly 10 µM | calls only at 10 µM (by protocol);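 active means percentage of spot-positive cells more than 3 SD above its plate mean, without a fluorescence outlier flag or 80% toxicity; inconclusive means no clear call, values can overlap the other calls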
# ABCB1 block = blocks JC-1 efflux by human ABCB1 transporter | P08183 | CCRF-Adr cells, flow cytometry | inhibition, % at 6.6 µM | hit rate 0.067% among 190,000 | AID 1326; in the data active means inhibition above about 40%;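 further: higher value means more JC-1 retained so stronger ABCB1 efflux block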
# sdo1 growth = restores growth of sdo1-depleted yeast; hit rate 0.21% among 140,000; S. cerevisiae sdo1-depleted JHY4D growth rescue, OD600 30 h; hits give high values; pdr5 snq2 efflux-pump mutant strain; z-score at 10 µM;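 active means z-score above 3 at both the 24 hr and the 30 hr optical density reads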
# ROMK primary = modulates human ROMK potassium channel activity; P48048; Tet-inducible ROMK, thallium flux fluorescence; actives lie on both sides; B-score at 10 µM; hit rate 2% among 130,000; AID 1918;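 active means signal ratio slope over the read window, or its plate-corrected B-score, at least 3 SD from the plate mean, either direction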;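 further: B-score of the F/F0 ratio slope over 7 to 12 s after thallium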
# ABCG2 inh = inhibitors of human ABCG2 transporter, ABCB1 counter-screen. inhibition, % at 6.6 µM. Q9UNQ0. IgMXP3 cells, JC-1 efflux, flow cytometry. hit rate 0.1% among 190,000. AID 1325;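 active means inhibition above 80%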
# Target sequence (Q9UNQ0 whole entry, looked up): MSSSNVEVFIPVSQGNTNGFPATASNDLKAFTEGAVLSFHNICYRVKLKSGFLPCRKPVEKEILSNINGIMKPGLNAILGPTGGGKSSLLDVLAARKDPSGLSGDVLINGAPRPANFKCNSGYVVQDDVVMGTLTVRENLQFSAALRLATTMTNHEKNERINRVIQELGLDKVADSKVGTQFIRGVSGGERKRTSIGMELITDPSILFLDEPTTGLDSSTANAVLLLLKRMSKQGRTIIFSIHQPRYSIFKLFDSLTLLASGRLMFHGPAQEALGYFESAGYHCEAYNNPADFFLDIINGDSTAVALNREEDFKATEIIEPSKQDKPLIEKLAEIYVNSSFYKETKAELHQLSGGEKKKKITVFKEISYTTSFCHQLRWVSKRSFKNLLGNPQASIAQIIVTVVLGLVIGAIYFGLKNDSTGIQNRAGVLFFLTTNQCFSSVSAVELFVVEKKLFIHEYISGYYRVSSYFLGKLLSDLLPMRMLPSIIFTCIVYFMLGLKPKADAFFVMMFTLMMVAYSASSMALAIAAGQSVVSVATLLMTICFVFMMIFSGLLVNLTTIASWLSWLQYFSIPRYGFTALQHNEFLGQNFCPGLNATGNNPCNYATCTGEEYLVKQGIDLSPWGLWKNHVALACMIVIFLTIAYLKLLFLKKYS
#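 Test system: IgMXP3 (ABCG2) plus far-red-tagged CCRF-Adr (ABCB1) cells / Amount: 3 million cells/mL in well / Reagent: JC-1 transporter substrate / Timing: 10 min compound exposure, 25 °C / Signal: flow cytometry, 530 nm JC-1 signal / Read-out: percent efflux inhibition, scaled nicardipine 100% to DMSO 0% / Benchmarks: nicardipine as high control, DMSO as low control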
# Ins promoter up = MIN6 insulin promoter up-regulation; MIN6 insulin promoter-GFP reporter, high-content imaging; hits give high values; z-score at 5 µM; hit rate 0.3% among 190,000;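 active means z-score above 3 at 5 µM with at least 500 cells counted in the well; inconclusive means wells under 500 cells, flagged as cytotoxic or low count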
# ROMK retest = retested hit modulating human ROMK potassium channel. shares compounds with ROMK primary. AID 1917. normalized thallium flux (F/F0 slope) at 10 µM. ROMK thallium flux, fluorescence ratio; hits give low values. hit rate 54% among 3,000;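 active means Flux at 10 µM at least 3 SD below or above vehicle control mean in one or both replicates; inconclusive means no clear call, values can overlap the other calls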
# A number is an active result; n = inactive; u = inconclusive; x = no result given; + = active, no number; ! = not confirmed by another sample.
SMILES,Autophagy HCS,ABCB1 block,sdo1 growth,ROMK primary,ABCG2 inh,Ins promoter up,ROMK retest
O=[N+]([O-])c1ccc(-n2nncc2-c2ccc(Cl)cc2)cc1,n,n,n,n,n,n,x
CC1(C)CC(=O)C2=C(C1)N(CCN1CCOCC1)C1=C(C(=O)CC(C)(C)C1)C2c1cccc(Cl)c1,n,n,n,-3,n,n,0.052
CC1CCN(S(=O)(=O)c2cccc(C(=O)Nc3ccccc3)c2)CC1,n,n,x,n,n,n,x
O=C(NCc1cccnc1)/C(=C/c1ccc(-c2cccc(C(F)(F)F)c2)o1)NC(=O)c1ccccc1,n,n,n,-5.05,n,n,0.0541
Cc1cccc(/N=C/c2sc3ccccc3c2O)n1,x,x,x,x,x,n,x
COc1cc(NCc2ccccc2O)c2ncccc2c1,x,x,x,n,x,n,x
c1ccc(-c2nc3nonc3nc2-c2ccccc2)cc1,n,n,n,-4.18,n,n,0.0626
COc1ccccc1CNC(=O)C/C(C)=N/NC(=O)COc1ccc(C)cc1Br,n,n,n,2.84,n,n,n
c1cnc(N2CC[N+]3(CCCC3)CC2)nc1,n,n,n,x,n,n,x
Cc1ccccc1N1C(=O)C(Oc2ccc(Cl)cc2)C1CNCCCOC(C)C (stereo not drawn),n,n,n,-3.22,n,n,0.0585
O=C(NCc1cccs1)C1CCN(c2ccc(S(=O)(=O)N3CCOCC3)cc2Cl)CC1,n,n,n,2.9,n,n,n
COc1ccc(Nc2ncnc3c2cnn3-c2ccccc2)cc1OC,x,n,n,x,n,n,x
COc1cccc(N2CC(O)=C(c3nc4ccccc4s3)C2=N)c1,n,n,x,3.31,n,x,u
CCN(CC)CCN(Cc1cc2cc(C)ccc2[nH]c1=O)C(=O)Nc1ccccc1OC,n,n,n,x,n,n,x
CN(C)c1ccc(NC(=O)c2ccc(Cn3cc([N+](=O)[O-])cn3)cc2)cc1,n,n,x,n,n,n,x
COc1ccc(C(=O)Cn2nnc(-c3ccccc3F)n2)cc1,n,n,n,n,n,n,x
O=C(Nc1cccc(S(=O)(=O)Nc2ccc(Cl)cc2)c1)c1ccc[n+]([O-])c1,x,x,x,x,x,n,x
CCC(=O)Nc1nc2ccc(NC(=O)c3cc(OC)c(OC)c(OC)c3)cc2s1,n,n,x,x,n,n,0.064
COc1cc(/C=C2\SC(=S)N(NS(=O)(=O)c3ccccc3)C2=O)ccc1O,x,x,x,x,x,n,0.0412
O=C1c2cccc3c([N+](=O)[O-])ccc(c23)C(=O)N1CCc1ccccn1,x,x,x,n,x,n,x
Oc1ccc(Nc2nc(NCC3CCCO3)c3ccccc3n2)cc1 (stereo not drawn),n,n,n,-5.5,n,u,0.055
Cc1nc(N2CCOCC2)[nH]c(=O)c1C,n,n,x,x,n,n,x
COc1ccccc1OCCNC(=O)Cc1ccc(Cl)c(Cl)c1,n,n,x,n,n,n,x
CCCc1nc2ccccc2c(C(=O)OC(C)C(=O)NCc2ccc3c(c2)OCO3)c1CC (stereo not drawn),n,n,n,x,n,n,x
COc1ccc(OC)c(NC(=O)Nc2cc(C(=O)O)ccc2C)c1,n,n,x,n,n,n,x
SMILES,Autophagy HCS,ABCB1 block,sdo1 growth,ROMK primary,ABCG2 inh,Ins promoter up,ROMK retest
CCCCNC(=O)c1ccc(CS(=O)(=O)Cc2ccccc2F)o1,n,n,x,n,n,n,x
COC(=O)[C@@]1(Cc2ccc(F)cc2)[C@H]2c3cc(C(=O)N4CCCC4)n(CCO)c3C[C@H]2CN1C(=O)c1ccccc1,n,n,n,n,n,n,x
Cc1ccc(Nc2nc(C)c3c(n2)CC(C)CC3=O)c(C)c1 (stereo not drawn),x,x,x,x,x,n,x
CCCCOc1ccc(CC(=O)NO)cc1,n,n,n,x,n,x,n
CN(C(=O)CSc1nnc(-c2ccncc2)n1C)C1CCS(=O)(=O)C1 (stereo not drawn),n,n,n,3.1,n,n,n
COc1ccc(NS(=O)(=O)c2ccc(NS(C)(=O)=O)cc2)cc1,n,n,n,-3.24,n,n,n
COc1ccc(Cn2c(O)c(/C=N/NC(=O)c3cccnc3)c3ccccc3c2=O)cc1,n,n,x,-5.5,n,n,0.0316
CC1CC(C)CN(c2ccc([N+](=O)[O-])nc2)C1 (stereo not drawn),n,n,x,n,n,x,x
O=C(CN1CCOCC1)Nc1cc(C(F)(F)F)ccc1Cl,n,n,x,n,n,n,x
C=CCn1c2ccccc2c2nnc(SCCCn3c(=O)[nH]c4ccccc43)nc21,n,n,n,x,n,n,0.065
Cc1cccc(OCc2n(CC(=O)OC3CC(C)CCC3C(C)C)c3ccccc3[n+]2C)c1 (stereo not drawn),n,n,x,-6.2,n,n,0.0374
O=c1c2ccccc2c(C=NC2CCN(Cc3ccccc3)CC2)c(O)n1Cc1ccc2c(c1)OCO2,n,n,x,n,n,n,x
O=C(Nc1cccnc1)c1cc(-c2ccccc2O)on1,x,x,x,3.04,x,n,u
CC1CCC(C(C)C)C(OC(=O)Cn2c(-c3ccccc3)[n+](C)c3ccccc32)C1 (stereo not drawn),+!,n,n,-6.34,n,u,0.0388
O=C(Nc1ccc(N2CCOCC2)cc1)C1CC(O)CN1S(=O)(=O)c1ccc(Cl)cc1 (stereo not drawn),n,n,x,n,n,n,x
Cc1ccc2cc3c(N)c(C(=O)N4CCOCC4)sc3nc2c1,n,n,n,x,n,n,x
CSCCC(NS(=O)(=O)c1ccc(Br)cc1)C(=O)OCC(=O)NC1CC1 (stereo not drawn),n,n,x,n,n,n,x
COc1ccccc1NC(=O)C1=C(C)Nc2ncnn2C1c1cccs1 (stereo not drawn),n,n,n,n,n,n,x
Cc1ccc(/C=C2\SC(=S)N(c3cccnc3)C2=O)o1,x,x,x,x,x,n,x
Cc1ccc(N(CC(=O)NC(C)(C)C)C(=O)CNC(=O)c2cccs2)c(C)c1,n,n,x,n,n,n,x
S=c1nccc(-c2ccc(Cl)cc2)[nH]1,x,x,x,x,x,n,x
Cc1cccc(Oc2ccc(Cl)cc2N)c1,n,n,x,n,n,n,x
Cc1ccc2cc(C#N)c(NCCNC(=S)NCCCN(C)C)nc2c1C,n,n,x,-3.1,n,x,0.057
O=C(Nc1ccccc1C(=O)Nc1nnc(C(F)(F)F)s1)c1ccccc1Cl,x,x,x,x,x,n,0.061
CCCCOC(=O)C[N+](C)(C)CCOC1CC2CCC1(C)C2(C)C (stereo not drawn),n,n,n,x,n,n,x
COc1ccc(CNCC(O)COc2ccc(C)cc2[N+](=O)[O-])cc1 (stereo not drawn),x,x,x,-2.56,x,n,0.0634
Cc1ccc(/C=N/n2cnc3sc(C)c(C)c3c2=O)o1,n,n,x,n,n,n,x
O=C(OC(c1ccc(NS(=O)(=O)c2ccccc2)cc1)(C(F)(F)F)C(F)(F)F)c1ccccc1,n,n,n,-4.53,n,n,0.0621
